Results collected from several papers.
Compare with care: the assays were run in different laboratories.
Organism: Mycolicibacterium smegmatis
Observed: microbial growth

CC(C)=CCC/C(C)=C/CNC(=O)COC1C2CC3CC(C2)CC1C3 (stereo not drawn)  MIC: 6.2 µg/mL
NNC(=O)c1ccncc1  MIC (broth dilution; ATCC607): > 200 µg/mL
CC(C)=CCC/C(C)=C/CNCCOC(C)(C)C  MIC: 50 µg/mL
C/C(=N\NC(=N)N)c1cccc(/C(C)=N/NC(=N)N)c1  MIC (MC2155): 15.6 to 31.3 µM
CN[C@@H]1[C@@H](O)[C@@H](O[C@@H]2[C@@H](O)[C@H](O[C@H]3O[C@H]([C@@H](C)O)[C@@H](O)[C@H](O)[C@H]3N)[C@@H](N)C[C@H]2N)OC[C@]1(C)O  MIC (broth dilution; 72 h): 8 µg/mL
CC(C)=CCC/C(C)=C/CNCCNC1C2CC3CC(C2)CC1C3 (stereo not drawn)  MIC: 3.1 µg/mL
COC1C(O)C(n2ccc(=O)[nH]c2=O)OC1C(OC1OC(C(=O)NC2CCCCNC2=O)=CC(O)C1O)C(N)=O (stereo not drawn)  MIC (broth dilution; ATCC607): 6.5 µg/mL
CC(C)=CCC/C(C)=C/CNCCOc1cccc2ccccc12  MIC: 12 µg/mL
CNC(=O)c1cc(Oc2ccc(NC(=O)Nc3ccc(Cl)c(C(F)(F)F)c3)cc2)ccn1  MIC (MC2155): 50 µM
CN[C@H](CC(C)C)C(=O)N[C@H]1C(=O)N[C@@H](CC(N)=O)C(=O)N[C@H]2C(=O)N[C@H]3C(=O)N[C@H](C(=O)N[C@H](C(=O)O)c4cc(O)cc(O)c4-c4cc3ccc4O)[C@H](O)c3ccc(c(Cl)c3)Oc3cc2cc(c3O[C@@H]2O[C@H](CO)[C@@H](O)[C@H](O)[C@H]2O[C@H]2C[C@](C)(N)[C@H](O)[C@H](C)O2)Oc2ccc(cc2Cl)[C@H]1O  MIC (resazurin; MC^2155; 24 h): 0.78 µg/mL
O=C(Nc1ncc([N+](=O)[O-])s1)c1ccccn1  MIC (agar dilution; MC^2155): 100 µM
CC[C@@H](CO)NCCN[C@@H](CC)CO  MIC (resazurin; ATCC607; 72 h): 0.39 µg/mL
CO[C@H]1/C=C/O[C@@]2(C)Oc3c(C)c(O)c4c(O)c(c(/C=N/N5CCN(C)CC5)c(O)c4c3C2=O)NC(=O)/C(C)=C\C=C\[C@H](C)[C@H](O)[C@@H](C)[C@@H](O)[C@@H](C)[C@H](OC(C)=O)[C@@H]1C  MIC: 2 µg/mL
CO[C@H]1/C=C/O[C@@]2(C)Oc3c(C)c(O)c4c(O)c(c(/C=N/N5CCN(C)CC5)c(O)c4c3C2=O)NC(=O)/C(C)=C\C=C\[C@H](C)[C@H](O)[C@@H](C)[C@@H](O)[C@@H](C)[C@H](OC(C)=O)[C@@H]1C  MIC (agar dilution): > 25 µg/mL
O=C(Nc1ccccc1)Nc1ncc([N+](=O)[O-])s1  MIC (agar dilution; MC^2155): > 100 µM
Cc1ccc(-c2nc3ccc(C)cn3c2CC(=O)N(C)C)cc1  MIC (broth dilution): > 50 µM
CC(C)CC=CC=CC(=O)NC(CC(N)=O)C(=O)NC1C(=O)NC(c2ccc(O)cc2)C(=O)NC(CCCN)C(=O)NC(C(C)O)C(=O)NC(c2ccc(O)cc2)C(=O)NC(c2ccc(O)cc2)C(=O)NC(C(C)O)C(=O)NC(Cc2ccccc2)C(=O)NC(CCCN)C(=O)NC(c2ccc(OC3OC(CO)C(O)C(O)C3OC3OC(CO)C(O)C(O)C3O)cc2)C(=O)NC(C(C)O)C(=O)NC(c2ccc(O)cc2)C(=O)NCC(=O)NC(CC(C)C)C(=O)NC(C)C(=O)NC(c2ccc(O)c(Cl)c2)C(=O)OC1C(N)=O (stereo not drawn)  MIC (resazurin; ATCC607; 72 h): 3.25 µg/mL
NNC(=O)c1ccncc1  MIC: 1 µg/mL
